One molecule from ChEMBL document CHEMBL4406862, “Chalcone derivatives targeting mitosis: synthesis, evaluation of antitumor activity and lipophilicity” (Eur J Med Chem, 2019) can be followed below.

Molecules are shown by their SMILES. Calls of active or inactive are those of the source. The rule behind the calls is not given here.

Data set [1] deals with MCF7. Description: Antiproliferative activity against human MCF7 cells assessed as reduction in cell viability incubated for 48 hrs by sulforhodamine B assay. In kind it is functional. The note with it: MCF7, 48 h. The essentials:
(§1)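 Cells in RPMI-1640 with 5% FBS, 37 °C, 5% CO2; seeded 0.05×10^6 cells/well, 24 h, then two-fold serial dilutions from 0 to 150 μM (DMSO up to 0.25%) for 48 h. TCA fixation, SRB stain 30 min, dye solubilized in 10 mM Tris, absorbance 515 nm. GI50 from dose-response curve; mean ± SD, at least three independent experiments in duplicate.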

Data set [2] can be described thus: Antiproliferative activity against human A375-C5 cells assessed as reduction in cell viability incubated for 48 hrs by sulforhodamine B assay. In kind it is functional. The following applies: A375-C5, 48 h. The procedure, abridged:
as §1
On the technique in general: Sulforhodamine B stains cellular protein and so reports cell mass.

Data set [3] has as its system NCI-H460. Description: Antiproliferative activity against human NCI-H460 cells assessed as reduction in cell viability incubated for 48 hrs by sulforhodamine B assay. In kind it is functional. The following applies: NCI-H460, 48 h. The procedure, abridged: as §1
The test system of data set [4] is NCI-H460. Description: Induction of mitotic arrest in human NCI-H460 cells assessed as accumulation of bright round shape cells at 3 times of GI50 incubated for 15 hrs by phase contrast microscopy. In kind it is functional, cell-based.
Data set [5] relates to NCI-H460. Description: Induction of mitotic arrest in human NCI-H460 cells assessed as condensed chromosome at 3 times of GI50 incubated for 15 hrs by DAPI staining based phase contrast microscopy. In kind it is functional, cell-based. The essentials: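 NCI-H460 treated 15 h at 3×GI50; DAPI staining of DNA viewed to detect condensed chromosomes of mitotic cells.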
The subject of data set [6] is NCI-H460. Description: Induction of mitotic arrest in human NCI-H460 cells assessed as mitotic index at 3 times of GI50 incubated for 15 hrs by DAPI staining based phase contrast microscopy (reference value: 11.3 %). In kind it is functional.
The test system of data set [7] is NCI-H460. Put plainly: Induction of mitotic arrest in human NCI-H460 cells assessed as abnormal mitotic spindle morphology at 3 times of GI50 incubated for 15 hrs by immunostaining based fluorescence microscopy. In kind it is functional, cell-based. The essentials:
(§2)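 NCI-H460 on poly-L-lysine coverslips treated 15 h at 3×GI50; fixed in 2% paraformaldehyde, 0.5% Triton X-100 permeabilization, 10% FBS blocking; mouse anti-α-tubulin (1:2500) then Alexa Fluor 488 secondary (1:1500); DAPI 2 µg/mL. Fluorescence microscopy of spindles; multipolar spindles as percentage of total spindles; mean ± SD, three independent experiments.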

Data set [8] has as its system NCI-H460. Description: Induction of mitotic arrest in human NCI-H460 cells assessed as decrease in chromosome align at metaphase plate at 3 times of GI50 incubated for 15 hrs by DAPI staining based fluorescence microscopy. In kind it is functional, cell-based. The procedure, abridged: as §2
The test system of data set [9] is NCI-H460. Put plainly: Induction of mitotic arrest in human NCI-H460 cells assessed as multipolar spindles at 3 times of GI50 incubated for 15 hrs by fluorescence microscopy (reference value: 2 %). In kind it is functional. The essentials:
as §2

Data set [10] deals with NCI-H460. Put plainly: Induction of cell death in human NCI-H460 cells assessed as abnormal nuclear morphology at 3 times of GI50 incubated for 24 hrs by DAPI staining based fluorescence microscopy. In kind it is functional. The essentials:
(§3)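 NCI-H460 cells exposed 24 h, DAPI-stained for DNA, nuclear morphology and micronucleation examined by fluorescence microscopy.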

Data set [11] deals with NCI-H460. Put plainly: Induction of cell death in human NCI-H460 cells assessed as micronucleation at 3 times of GI50 incubated for 24 hrs by DAPI staining based fluorescence microscopy. In kind it is functional. The procedure, abridged: as §3
The test system of data set [12] is NCI-H460. Put plainly: Cytotoxicity against human NCI-H460 cells assessed as reduction in cell viability at 1 times of GI50 incubated for 48 hrs by MTT assay relative to control. In kind it is functional. The essentials: (§4)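 MTT 0.5 mg/ml in serum-free medium 4 h; formazan dissolved in isopropanol/Triton/HCl 2 h; absorbance 570 nm. Viability relative to untreated cells; mean ± SD of at least three independent experiments.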
In general terms: Tetrazolium assays rely on reduction of a dye to a coloured formazan, in cell work by metabolically active cells.

Data set [13] relates to NCI-H460. Put plainly: Cytotoxicity against human NCI-H460 cells assessed as reduction in cell viability at 0.5 times of GI50 incubated for 48 hrs by MTT assay relative to control. In kind it is functional. The essentials:
as §4

Data set [14] concerns NCI-H460. Description: Potentiation of paclitaxel-induced cytotoxicity against human NCI-H460 cells assessed as reduction in cell viability at 1 times of GI50 incubated for 48 hrs by MTT assay (reference value: 92.3 %). In kind it is functional. The procedure, abridged:
as §4

Data set [15] has as its system NCI-H460. Description: Potentiation of paclitaxel-induced cytotoxicity against human NCI-H460 cells assessed as reduction in cell viability at 0.5 times of GI50 incubated for 48 hrs by MTT assay (reference value: 92.3 %). In kind it is functional. The procedure, abridged:
as §4

Data set [16] in a line: Lipophilicity, log k of compound in DMPC/buffer incubated for 30 mins by spectrophotometry. In kind it is physicochemical. The note with it: 0.5 h. The essentials: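 DMPC liposomes made by thin-film hydration in HEPES buffer, extruded at 40 °C. Fixed compound concentration with DMPC 50–1000 μM, incubated 30 min at 37 °C, pH 7.4; spectra 250–500 nm against compound-free references. Second-derivative values fitted (nonlinear least squares) versus lipid concentration to give Kp; lipid molar volume 0.66 L mol⁻¹; mean ± SD of at least three experiments.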

A short description of data set [17]: n-Octanol/water partition coefficient, log P of the compound incubated for 30 mins by spectrophotometry. In kind it is physicochemical.

As usually defined, the GI50 is the concentration giving 50% growth inhibition. As usually defined, the logP is a log measure of how a compound divides between an organic and an aqueous phase. Read a low logP as lower lipophilicity. As for `COc1cc(/C=C/C(=O)c2ccc(C)s2)cc(OC)c1OC`, the GI50 in data set [1] came out at 5.56 µM; in [2], 5.7 µM; in data set [3], 6.28 µM. Moreover, the outcome in [4], in data set [5], in data set [7], in [8], in data set [10] and in data set [11] was Active. Further, the Activity is reported as 25.8 - 49.37% in data set [6]; 28% in data set [9]; 67.9% in data set [12]; 96.9% in data set [13]; 46.8% in data set [14]; 51.8% in data set [15]. For the same molecule, the “log Kp” value in data set [16] amounted to 3.53. For the same molecule, in [17], the logP at 0.5 h is 3.23.
